Reference: ChEMBL document CHEMBL4842319, “Synthesis of alkynylated 1,2,4-oxadiazole/1,2,3-1H-triazole glycoconjugates: Discovering new compounds for use in chemotherapy against lung carcinoma and Mycobacterium tuberculosis” (Eur J Med Chem, 2021)
≈ marks a conversion by molar mass, not a printed value.

What was measured:
[1] = test system: Mycobacterium tuberculosis; assay: Antimycobacterial activity against Mycobacterium tuberculosis H37Ra ATCC 25177 assessed as inhibition of bacterial growth incubated for 9 days by resazurin microtiter assay; type: functional; settings: H37Ra ATCC 25177, 216 h, time 9 day
Outline: (§1)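 REMA broth microdilution in 7H9-S medium, run in duplicate. Test compounds were serially two-fold diluted on the plate from 64 to 0.5 µg/mL. Inoculum taken from fresh Löwenstein-Jensen culture, adjusted to McFarland no. 1 and diluted 1:20. Plates were sealed and incubated at 37 °C in normal atmosphere for 9 days, then resazurin was added. Rifampicin and ethambutol served as standards. MIC reported in µg/mL.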

[2] = Selectivity index, ratio of CC50 for human HepG2 cells to MIC for antimycobacterial activity against Mycobacterium tuberculosis H37Rv ATCC 27294; type: toxicity; settings: read-out: Selectivity Index
[3] = test system: Mycobacterium tuberculosis; assay: Antimycobacterial activity against Mycobacterium tuberculosis H37Rv ATCC 27294 assessed as inhibition of bacterial growth incubated for 9 days by resazurin microtiter assay; type: functional; settings: H37Rv ATCC 27294, 216 h, time 9 day; outline: as §1
[4] = Cytotoxicity against mouse RAW264.7 cells assessed as reduction in cell viability incubated for 48 hrs by MTT assay; type: cell-based
Outline: (§2)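 RAW 264.7 macrophages and HepG2 cells were cultured in DMEM at 37 °C, 5% CO2. For the assay, 10⁵ cells/well were preincubated for 24 h, then exposed to compounds at […] for 48 h, in duplicate. MTT (5 mg/mL in PBS) was added for 2 h and absorbance read at 570 nm. Untreated wells served as the negative control. CC50 obtained by regression analysis.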

[5] = Cytotoxicity against human HepG2 cells assessed as reduction in cell viability incubated for 48 hrs by MTT assay; type: cell-based; outline: as §2
[6] = Selectivity index, ratio of CC50 for mouse RAW264.7 cells to MIC for antimycobacterial activity against Mycobacterium tuberculosis H37Rv ATCC 27294; type: toxicity; settings: read-out: Selectivity Index
NCI-H460 = assay: Cytotoxicity against human NCI-H460 cells assessed as inhibition of cell proliferation at 25 uM incubated for 72 hrs by MTT assay relative to control; type: functional; parameters: scale not given: the % may be the effect or the level left
Outline: (§3)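 Tumor lines from NCI. PC-3, HCT-116 and NCIH-460 were grown in RPMI 1640; SKMEL-103 and AGP-01 in DMEM; all with 10% FBS at 37 °C, 5% CO2. Seeding was 0.3×10⁶ cells/mL for SKMEL-103 and AGP-01, 0.1×10⁶ for PC-3 and NCIH-460, and 0.7×10⁵ for HCT-116. Cells were exposed to compound at 25 µM for 72 h. Cells were centrifuged, 1% MTT added for 3 h, formazan dissolved in DMSO and read at 570 nm.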

[7] = Cytotoxicity against human AGP01 cells assessed as inhibition of cell proliferation at 25 uM incubated for 72 hrs by MTT assay relative to control; type: functional; parameters: scale not given: the % may be the effect or the level left; outline: as §3
SK-MEL-103 = assay: Cytotoxicity against human SK-MEL-103 cells assessed as inhibition of cell proliferation at 25 uM incubated for 72 hrs by MTT assay relative to control; type: functional; parameters: scale not given: the % may be the effect or the level left; outline: as §3
PC-3 = assay: Cytotoxicity against human PC-3 cells assessed as inhibition of cell proliferation at 25 uM incubated for 72 hrs by MTT assay relative to control; type: functional; parameters: scale not given: the % may be the effect or the level left; outline: as §3
HCT-116 = assay: Cytotoxicity against human HCT-116 cells assessed as inhibition of cell proliferation at 25 uM incubated for 72 hrs by MTT assay relative to control; type: functional; parameters: scale not given: the % may be the effect or the level left; outline: as §3

SMILES: C#CCOc1ccc(-c2noc(N(CC#C)C3CCCCC3)n2)cc1
- MIC [1]: ≥ 64 µg/mL
- selectivity ratio [2]: > 3.12
- MIC [3]: 64 µg/mL (≈ 191 µM)
- CC50 at 48 h [4]: 101 µg/mL (≈ 300 µM)
- CC50 at 48 h [5]: > 200 µg/mL
- selectivity ratio [6]: 1.57

SMILES: CCCCCCCCCCc1cn(C[C@@H](CO[C@@H]2C=C[C@H](OC(C)=O)[C@@H](COC(C)=O)O2)OC(C)=O)nn1
- MIC [1]: 64 µg/mL (≈ 119 µM)
- selectivity ratio [2]: 0.92
- MIC [3]: 64 µg/mL (≈ 119 µM)
- CC50 at 48 h [4]: 30.4 µg/mL (≈ 56.5 µM)
- CC50 at 48 h [5]: 59 µg/mL (≈ 110 µM)
- selectivity ratio [6]: 0.47

SMILES: C#CCN(c1nc(-c2ccccc2)no1)C1CCCCC1
- MIC [1]: ≥ 64 µg/mL
- selectivity ratio [2]: < 1.69
- MIC [3]: ≥ 64 µg/mL
- Activity (NCI-H460): 22.6%
- CC50 at 48 h [4]: 32.1 µg/mL (≈ 114 µM)
- CC50 at 48 h [5]: 109 µg/mL (≈ 386 µM)
- Activity [7]: 47%
- Activity (SK-MEL-103): 28.6%
- selectivity ratio [6]: < 0.5
- Activity (PC-3): 23.7%

SMILES: C#CCN(c1nc(-c2ccc([N+](=O)[O-])cc2)no1)C1CCCCC1
- MIC [1]: ≥ 64 µg/mL
- selectivity ratio [2]: < 0.68
- MIC [3]: ≥ 64 µg/mL
- CC50 at 48 h [4]: 26.7 µg/mL (≈ 81.9 µM)
- CC50 at 48 h [5]: 43.7 µg/mL (≈ 134 µM)
- Activity [7]: 52.5%
- Activity (SK-MEL-103): 18.5%
- Activity (HCT-116): 37.2%
- selectivity ratio [6]: < 0.41
- Activity (PC-3): 53.7%

SMILES: C#CCN(c1nc(-c2ccc(C#C)cc2)no1)C1CCCCC1
- selectivity ratio [2]: < 0.43
- MIC [3]: ≥ 64 µg/mL
- CC50 at 48 h [4]: 13.1 µg/mL (≈ 42.9 µM)
- CC50 at 48 h [5]: 27.9 µg/mL (≈ 91.5 µM)
- selectivity ratio [6]: < 0.2

SMILES: CC(=O)OC[C@H]1O[C@H](OC[C@@H](Cn2cc(CN(c3nc(-c4ccc(-c5cn(C[C@H](CO[C@@H]6C=C[C@H](OC(C)=O)[C@@H](COC(C)=O)O6)OC(C)=O)nn5)cc4)no3)C3CCCCC3)nn2)OC(C)=O)C=C[C@@H]1OC(C)=O
- MIC [1]: ≥ 64 µg/mL
- selectivity ratio [2]: < 0.18
- MIC [3]: ≥ 64 µg/mL
- CC50 at 48 h [4]: 117 µg/mL (≈ 111 µM)
- CC50 at 48 h [5]: 11.8 µg/mL (≈ 11.2 µM)
- selectivity ratio [6]: < 1.82

SMILES: C#CCN(c1nc(-c2ccc(C(F)(F)F)cc2)no1)C1CCCCC1
- MIC [1]: 64 µg/mL (≈ 183 µM)
- selectivity ratio [2]: 1.93
- MIC [3]: 32 µg/mL (≈ 91.6 µM)
- CC50 at 48 h [4]: 38.3 µg/mL (≈ 110 µM)
- CC50 at 48 h [5]: 61.9 µg/mL (≈ 177 µM)
- selectivity ratio [6]: 1.2

SMILES: CC(=O)OC[C@H]1O[C@H](OC[C@@H](Cn2cc(CN(c3nc(-c4ccc(Br)cc4)no3)C3CCCCC3)nn2)OC(C)=O)C=C[C@@H]1OC(C)=O
- MIC [1]: 4 µg/mL (≈ 5.47 µM)
- selectivity ratio [2]: 5.95
- MIC [3]: 8 µg/mL (≈ 10.9 µM)
- CC50 at 48 h [4]: 39.1 µg/mL (≈ 53.5 µM)
- CC50 at 48 h [5]: 47.6 µg/mL (≈ 65.1 µM)
- selectivity ratio [6]: 4.89

SMILES: C#CCN(c1nc(-c2ccc(C)cc2)no1)C1CCCCC1
- MIC [1]: 64 µg/mL (≈ 217 µM)
- selectivity ratio [2]: < 1.43
- MIC [3]: ≥ 64 µg/mL
- CC50 at 48 h [4]: 17.6 µg/mL (≈ 59.5 µM)
- CC50 at 48 h [5]: 91.9 µg/mL (≈ 311 µM)
- selectivity ratio [6]: < 0.27

SMILES: C#CCN(c1nc(-c2ccc(Cl)cc2)no1)C1CCCCC1
- MIC [1]: 32 µg/mL (≈ 101 µM)
- selectivity ratio [2]: 2.58
- MIC [3]: 16 µg/mL (≈ 50.7 µM)
- CC50 at 48 h [4]: 15.1 µg/mL (≈ 47.9 µM)
- CC50 at 48 h [5]: 41.3 µg/mL (≈ 131 µM)
- selectivity ratio [6]: 0.95

SMILES: CC(=O)OC[C@H]1O[C@H](OC[C@@H](Cn2cc(COc3ccc(-c4noc(N(Cc5cn(C[C@H](CO[C@@H]6C=C[C@H](OC(C)=O)[C@@H](COC(C)=O)O6)OC(C)=O)nn5)C5CCCCC5)n4)cc3)nn2)OC(C)=O)C=C[C@@H]1OC(C)=O
- MIC [1]: ≥ 64 µg/mL
- selectivity ratio [2]: < 0.73
- MIC [3]: ≥ 64 µg/mL
- CC50 at 48 h [4]: > 200 µg/mL
- CC50 at 48 h [5]: 47 µg/mL (≈ 43.6 µM)

SMILES: CC(=O)OC[C@H]1O[C@H](OC[C@@H](Cn2cc(CN(c3nc(-c4cccc(Br)c4)no3)C3CCCCC3)nn2)OC(C)=O)C=C[C@@H]1OC(C)=O
- Activity (NCI-H460): 27.1%
- Activity [7]: 59.9%
- Activity (SK-MEL-103): 52.3%
- Activity (PC-3): 45.5%

SMILES: CC[C@@H](CO)NCCN[C@@H](CC)CO [ETHAMBUTOL]
- MIC [1]: 1 µg/mL (≈ 4.89 µM)
- MIC [3]: 1 µg/mL (≈ 4.89 µM)
- CC50 at 48 h [4]: ≥ 400 µg/mL
- CC50 at 48 h [5]: > 400 µg/mL

SMILES: CO[C@H]1/C=C/O[C@@]2(C)Oc3c(C)c(O)c4c(O)c(c(/C=N/N5CCN(C)CC5)c(O)c4c3C2=O)NC(=O)/C(C)=C\C=C\[C@H](C)[C@H](O)[C@@H](C)[C@@H](O)[C@@H](C)[C@H](OC(C)=O)[C@@H]1C [RIFAMPIN]
- MIC [1]: 0.062 µg/mL (≈ 0.0753 µM)
- selectivity ratio [2]: 1410
- MIC [3]: 0.125 µg/mL (≈ 0.152 µM)
- CC50 at 48 h [4]: 80.4 µg/mL (≈ 97.7 µM)
- CC50 at 48 h [5]: 176 µg/mL (≈ 214 µM)
- selectivity ratio [6]: 643
